Published values from different studies.
Compare with care: the assays were run in different laboratories.
DRD3: D(3) dopamine receptor (DRD3, Homo sapiens, UniProt P35462)
SLC6A3: Sodium-dependent dopamine transporter (SLC6A3, Homo sapiens, UniProt Q01959)
CA12: Carbonic anhydrase 12 (CA12, Homo sapiens, UniProt O43570)
USP51: Ubiquitin carboxyl-terminal hydrolase 51 (USP51, Homo sapiens, UniProt Q70EK9)

| SMILES | target | observed | action | technique | cells | concentration | inhibition [%] |
| --- | --- | --- | --- | --- | --- | --- | --- |
| O=C(c1ccc(Cl)cc1)N(Cc1ccccc1)C1CCCCC1 | Urotensin-2 receptor (UTS2R, Homo sapiens, UniProt Q9UKP6) | cell-free assay | – | – | – | 10 µM | 27.3 |
| Cc1cc(C)cc(NC(=O)CN2CCN(C(=O)c3ccco3)CC2)c1 | DRD3 | enzyme activity | inhibitor | – | – | 10 µM | -32.1 |
| Fc1ccc(C(c2ccc(F)cc2)c2nnnn2CCCCN2CCC(Cc3ccccc3)CC2)cc1 | SLC6A3 | transporter uptake | inhibitor | – | HEK293 | 1 µM | 92.3 |
| CCOC(=O)C1CSc2[nH]c(=O)sc2C1c1cn(-c2ccccc2)nc1-c1ccc(C)cc1 (stereo not drawn) | CA12 | enzyme activity | inhibitor | absorbance | – | 1 µM | 52.9 |
| O=C1C2CCCN2C(=O)N1CCCCN1CCN(c2ccccc2)CC1 (stereo not drawn) | DRD3 | enzyme activity | inhibitor | – | – | 10 µM | 33.5 |
| CCOC(=O)C1CSc2[nH]c(=O)sc2C1c1cn(-c2ccccc2)nc1-c1ccc(Br)cc1 (stereo not drawn) | CA12 | enzyme activity | inhibitor | absorbance | – | 100 µM | 92.1 |
| CCCC(=O)O | USP51 | enzyme activity | inhibitor | – | – | 5 µM | 30 |
| CCOc1ccc(N2C(=O)CC(NCCc3ccccc3Cl)C2=O)cc1 (stereo not drawn) | DRD3 | enzyme activity | inhibitor | – | – | 10 µM | 2.43 |
| CCN(CC)CCNC(=O)c1c(C)[nH]c(/C=C2\C(=O)Nc3ccc(F)cc32)c1C | Tyrosine-protein kinase Lyn (Lyn, Mus musculus, UniProt P25911) | enzyme activity | inhibitor | – | – | 0.3 µM | 40 |
| CCOC(=O)C1CSc2[nH]c(=O)sc2C1c1cn(-c2ccccc2)nc1-c1ccc(OC)cc1 (stereo not drawn) | CA12 | enzyme activity | inhibitor | absorbance | – | 10 nM | 17.1 |
| Fc1ccc(C(c2ccc(F)cc2)c2nnnn2CCCCN2CCN(Cc3ccccc3)CC2)cc1 | SLC6A3 | transporter uptake | inhibitor | – | HEK293 | 1 µM | 95.7 |
| COc1ccc(-c2oc3c(CC=C(C)C)c(O[C@@H]4O[C@H](CO)[C@@H](O)[C@H](O)[C@H]4O)cc(O)c3c(=O)c2O[C@@H]2O[C@@H](C)[C@H](O)[C@@H](O)[C@H]2O)cc1 | USP51 | enzyme activity | inhibitor | – | – | 5 µM | 7 |
| Cc1ccc(C(C)C)c(OCC(O)CN2CCN(c3ccccc3F)CC2)c1 (stereo not drawn) | DRD3 | enzyme activity | inhibitor | – | – | 10 µM | 20.4 |
| Cc1ccc(-c2nn(-c3ccccc3)cc2C2c3sc(=O)[nH]c3SC3C(=O)N(c4ccccc4)C(=O)C32)cc1 (stereo not drawn) | CA12 | enzyme activity | inhibitor | absorbance | – | 1 µM | 56.2 |
| O=C(O)c1cc(O)c(O)c(O)c1 | USP51 | enzyme activity | inhibitor | – | – | 5 µM | 99 |
| O=C(CCN1CCC(O)(c2ccc(F)cc2)C1)c1ccc2c(c1)OCCO2 (stereo not drawn) | DRD3 | enzyme activity | inhibitor | – | – | 10 µM | 9 |
| O=c1c(O)c(-c2ccc(O)c(O)c2)oc2cc(O)ccc12 | USP51 | enzyme activity | inhibitor | – | – | 5 µM | 17 |
| Cc1ccccc1N1CCN(CC(O)COc2ccc(C(=O)c3ccccc3)cc2)CC1 (stereo not drawn) | DRD3 | enzyme activity | inhibitor | – | – | 10 µM | 53.1 |
| COc1ccc([C@@H]2CC(=O)c3c(O)cc(O[C@@H]4O[C@H](CO[C@@H]5O[C@@H](C)[C@H](O)[C@@H](O)[C@H]5O)[C@@H](O)[C@H](O)[C@H]4O)cc3O2)cc1O | USP51 | enzyme activity | inhibitor | – | – | 5 µM | 30 |
| Clc1ccc(C(c2ccccc2)c2nnnn2CCCN2CCC(CCc3ccccc3)CC2)cc1 (stereo not drawn) | SLC6A3 | transporter uptake | inhibitor | – | HEK293 | 1 µM | 78.4 |
| O=c1c(-c2ccc(O)cc2)coc2cc(O)ccc12 | USP51 | enzyme activity | inhibitor | – | – | 5 µM | 10 |
| O=C1NC(=S)C(=Cc2cn(-c3ccccc3)nc2-c2ccc(Br)cc2)S1 | CA12 | enzyme activity | inhibitor | absorbance | – | 100 µM | 75 |
| Fc1ccc(C(c2ccc(F)cc2)c2nnnn2CCCCN2CCC(CCCc3ccccc3)CC2)cc1 | SLC6A3 | transporter uptake | inhibitor | – | HEK293 | 1 µM | 53.4 |
| CC1CCC(C(C)C)C(O)C1 (racemic) | USP51 | enzyme activity | inhibitor | – | – | 5 µM | 37 |
